According to ChEMBL document CHEMBL1148950, “Indole glucoalkaloids from Chimarrhis turbinata and their evaluation as antioxidant agents and acetylcholinesterase inhibitors” (J Nat Prod, 2004):
Active and inactive are the calls of the source. No cut-off for these calls is given here.

Assays:
[1] = test system: Radical scavenging activity; assay: Antioxidant activity assessed as DPPH radical scavenging activity; type: functional
Outline: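 Radical scavenging against DPPH with rutin as the reference standard. The value is the concentration in µM needed to scavenge 50% of DPPH free radicals.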

[2] = target: Acetylcholinesterase (Homo sapiens) (UniProt P22303); assay: Inhibition of acetylcholinesterase at 0.1 uM by TLC screening assay
Acetylcholinesterase (Homo sapiens), sequence (P22303 whole entry): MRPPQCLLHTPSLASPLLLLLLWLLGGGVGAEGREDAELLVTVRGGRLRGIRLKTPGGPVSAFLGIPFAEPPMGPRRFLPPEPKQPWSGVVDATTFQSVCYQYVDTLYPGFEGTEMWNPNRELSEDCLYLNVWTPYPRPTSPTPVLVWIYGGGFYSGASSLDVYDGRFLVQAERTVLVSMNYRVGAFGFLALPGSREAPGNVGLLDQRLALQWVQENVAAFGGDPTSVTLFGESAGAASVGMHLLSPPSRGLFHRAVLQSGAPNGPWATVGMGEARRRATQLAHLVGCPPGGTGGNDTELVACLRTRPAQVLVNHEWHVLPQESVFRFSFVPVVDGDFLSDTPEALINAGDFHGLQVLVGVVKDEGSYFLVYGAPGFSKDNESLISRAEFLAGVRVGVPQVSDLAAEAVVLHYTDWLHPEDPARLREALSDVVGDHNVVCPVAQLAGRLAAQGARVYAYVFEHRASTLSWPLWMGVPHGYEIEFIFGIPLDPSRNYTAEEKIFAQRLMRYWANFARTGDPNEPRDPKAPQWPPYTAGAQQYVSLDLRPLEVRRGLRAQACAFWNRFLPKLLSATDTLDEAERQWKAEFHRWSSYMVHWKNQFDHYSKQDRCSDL
Outline: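 TLC bioautography on silica gel. Samples in MeOH or MeOH-CH2Cl2 at 0.1 and 1.0 mM were spotted (2 µL), with physostigmine and galanthamine references at 0.1 and 0.01 µM. The plate was sprayed to saturation with 1:1 1 mM DTNB/[…] iodide in buffer, dried 5 min, then sprayed with 3 U/mL AChE. White spots on a yellow background were scored as inhibition.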

Acetylcholinesterase = target: T1, Acetylcholinesterase (Rattus norvegicus, UniProt P37136); assay: Inhibition of rat brain acetylcholinesterase by colorimetric method
T1 sequence (P37136 whole entry): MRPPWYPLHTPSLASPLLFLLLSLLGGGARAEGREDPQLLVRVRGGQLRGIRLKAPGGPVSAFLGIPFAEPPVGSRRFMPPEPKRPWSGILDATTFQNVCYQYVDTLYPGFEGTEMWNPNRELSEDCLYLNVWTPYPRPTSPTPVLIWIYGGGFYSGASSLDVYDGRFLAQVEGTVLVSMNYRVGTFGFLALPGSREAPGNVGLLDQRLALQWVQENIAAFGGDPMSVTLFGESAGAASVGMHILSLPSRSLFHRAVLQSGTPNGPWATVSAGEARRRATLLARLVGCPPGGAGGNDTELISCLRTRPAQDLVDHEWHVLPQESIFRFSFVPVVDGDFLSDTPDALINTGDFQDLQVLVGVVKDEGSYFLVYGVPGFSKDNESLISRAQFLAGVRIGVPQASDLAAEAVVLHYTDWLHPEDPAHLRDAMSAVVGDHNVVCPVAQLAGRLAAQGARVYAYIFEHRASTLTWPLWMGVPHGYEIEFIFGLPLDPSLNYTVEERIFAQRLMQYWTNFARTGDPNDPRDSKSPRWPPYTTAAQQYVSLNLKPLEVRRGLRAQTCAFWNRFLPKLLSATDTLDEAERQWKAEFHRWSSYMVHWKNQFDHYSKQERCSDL

[3] = target: Acetylcholinesterase (Homo sapiens) (UniProt P22303); assay: Inhibition of acetylcholinesterase at 1.0 uM by TLC screening assay

Structure (SMILES)	IC50 [1] [µM]	further results
Cc1nc(C(=O)O)cc2c1[nH]c1ccccc12 [HARMAN-3-CARBOXYLIC ACID]	45.5	
C=CC1C(CC2=NCCc3c2[nH]c2ccccc32)C(C(=O)O)=CO[C@H]1O[C@@H]1O[C@H](CO)[C@@H](O)[C@H](O)[C@H]1O (stereo partly drawn)	52.3	
C=CC1C(CC2=NCCc3c2[nH]c2ccccc32)C(C(=O)OC)=CO[C@H]1O[C@@H]1O[C@H](CO)[C@@H](O)[C@H](O)[C@H]1O (stereo partly drawn)	55.1	
C=CC1C(Cc2nc(C(=O)O)cc3c2[nH]c2ccc(O)cc23)C(C(=O)OC)=CO[C@H]1O[C@@H]1O[C@H](CO)[C@@H](O)[C@H](O)[C@H]1O (stereo partly drawn) [CORDIFOLINE]	18.3	
C=C[C@H]1[C@@H](/C(=C/O)C(=O)OC)C[C@H]2c3[nH]c4ccccc4c3CCN2[C@H]1O[C@H]1O[C@@H](CO)[C@H](O)[C@@H](O)[C@@H]1O [TURBINATINE]	50.9	Activity [2]: Active; IC50 (Acetylcholinesterase): 1.86 µM
C[C@@H]1O[C@@H](OC[C@H]2O[C@@H](Oc3c(-c4ccc(O)c(O)c4)oc4cc(O)cc(O)c4c3=O)[C@H](O)[C@@H](O)[C@@H]2O)[C@H](O)[C@H](O)[C@H]1O [RUTIN]	12.3	
C=CC1C(C[C@@H]2NCCc3c2[nH]c2ccccc32)C(C(=O)O)=CO[C@H]1O[C@@H]1O[C@H](CO)[C@@H](O)[C@H](O)[C@H]1O (stereo partly drawn) [STRICTOSIDINIC ACID]	49.7	
C=C[C@H]1[C@H](O[C@H]2O[C@H](CO)[C@@H](O)[C@H](O)[C@H]2O)OC=C(C(=O)OC)[C@H]1Cc1nc(C(=O)O)cc2c1[nH]c1ccccc12 [DESOXYCORDIFOLINE]	49.9	Activity [3]: Active
C=CC1C(C[C@@H]2NC(C(=O)O)Cc3c2[nH]c2ccccc32)C(C(=O)OC)=CO[C@H]1O[C@@H]1O[C@H](CO)[C@@H](O)[C@H](O)[C@H]1O (stereo partly drawn)	47.1	
C=C[C@H]1[C@H](O[C@@H]2O[C@H](CO)[C@@H](O)[C@H](O)[C@H]2O)OC=C(C(=O)OC)[C@H]1C[C@@H]1NCCc2c1[nH]c1ccccc21 [STRICTOSIDINE]	56	
